Data on 25 molecules can be found in ChEMBL document CHEMBL1127357, “Synthesis and biochemical evaluation of a series of aminoflavones as potential inhibitors of protein-tyrosine kinases p56lck, EGFr, and p60v-src” (J Med Chem, 1994).

In assay [1] the target is Tyrosine-protein kinase Lck (Bos taurus). Nature of the assay: In vitro inhibition of protein-tyrosine activity of p56lck enzyme in presence of 50 uM ATP.
Assay [2] has as its target Epidermal growth factor receptor (Homo sapiens, UniProt P00533). The experiment in a line: Inhibition of in vitro activity of EGFr enzyme from A431 cells in presence of 5 uM ATP. In kind it is cell-based, A-431. The procedure, abridged:
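EGFr from human A431 shed membrane vesicles, solubilised in 4% Triton X-100/10% glycerol; 10 μg vesicle protein. Buffer 20 mM HEPES pH 7.4, 15 mM MgCl2, 4 mM MnCl2, 0.02% BSA, 5 μM [32P]ATP, 25 μg Glu:Ala:Tyr (6:3:1) copolymer, 250 ng EGF. 10 min at room temperature; TCA/pyrophosphate quench, filter wash, scintillation counting; autophosphorylation controls included.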

Sequence of Epidermal growth factor receptor (P00533 whole entry): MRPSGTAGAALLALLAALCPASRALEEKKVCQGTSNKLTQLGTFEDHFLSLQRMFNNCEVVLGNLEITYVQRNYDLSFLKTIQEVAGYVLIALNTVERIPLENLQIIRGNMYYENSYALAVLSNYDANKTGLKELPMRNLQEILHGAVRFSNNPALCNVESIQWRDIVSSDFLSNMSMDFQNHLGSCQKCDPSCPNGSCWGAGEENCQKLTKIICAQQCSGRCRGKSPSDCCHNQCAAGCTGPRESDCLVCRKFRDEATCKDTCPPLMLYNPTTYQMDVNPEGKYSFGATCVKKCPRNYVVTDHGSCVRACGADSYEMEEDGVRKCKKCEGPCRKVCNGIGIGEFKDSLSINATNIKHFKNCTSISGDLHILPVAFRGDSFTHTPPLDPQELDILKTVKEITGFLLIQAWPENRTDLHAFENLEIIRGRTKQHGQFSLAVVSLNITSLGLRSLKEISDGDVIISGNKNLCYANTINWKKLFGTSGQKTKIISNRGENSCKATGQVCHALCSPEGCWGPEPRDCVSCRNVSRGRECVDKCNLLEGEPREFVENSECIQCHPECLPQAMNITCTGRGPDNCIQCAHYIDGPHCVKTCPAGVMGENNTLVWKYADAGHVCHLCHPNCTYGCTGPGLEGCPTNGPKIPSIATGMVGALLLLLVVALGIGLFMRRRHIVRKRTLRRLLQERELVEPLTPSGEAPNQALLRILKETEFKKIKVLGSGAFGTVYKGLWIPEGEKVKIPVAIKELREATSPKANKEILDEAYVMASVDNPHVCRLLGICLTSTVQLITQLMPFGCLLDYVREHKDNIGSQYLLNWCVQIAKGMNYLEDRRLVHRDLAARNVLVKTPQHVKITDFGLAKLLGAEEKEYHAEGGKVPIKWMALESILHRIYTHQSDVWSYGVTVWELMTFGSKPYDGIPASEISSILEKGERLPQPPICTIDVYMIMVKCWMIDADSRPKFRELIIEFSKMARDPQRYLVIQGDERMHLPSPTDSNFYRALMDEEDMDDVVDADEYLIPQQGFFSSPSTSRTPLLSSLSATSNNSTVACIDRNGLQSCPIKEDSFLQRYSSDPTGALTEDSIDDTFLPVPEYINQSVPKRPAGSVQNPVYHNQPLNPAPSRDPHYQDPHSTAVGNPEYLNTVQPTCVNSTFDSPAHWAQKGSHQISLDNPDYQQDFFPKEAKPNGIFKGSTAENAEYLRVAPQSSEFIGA

The term IC50 denotes the concentration at which inhibition is half-maximal. On to `Nc1ccc(-c2cc(=O)c3cc(O)cc(N)c3o2)cc1`, for which the figures for the IC50 in assay [1] and in assay [2] were 117 µM and more than 100 µM, respectively.
`Nc1ccc(-c2cc(=O)c3cc(N)cc(N)c3o2)cc1`: the values for the IC50 in assay [1] and in assay [2] were 106 µM and more than 100 µM, respectively.
Taken in the same sequence, the figures for `Nc1ccc(-c2cc(=O)c3cc(N)ccc3o2)cc1` were 103 µM and 8.7 µM.
Consider `O=c1cc(-c2ccc([N+](=O)[O-])cc2)oc2cc(O)c([N+](=O)[O-])cc12`, for which the IC50 in assay [1] was more than 2000 µM.
Turning to `COc1cc(N)c2oc(-c3cccc(N)c3)cc(=O)c2c1`, the IC50 in assay [2] is more than 100 µM.
With `Nc1ccc(-c2cc(=O)c3ccc(O)c(N)c3o2)cc1`, the IC50 in assay [1] was 328 µM; in assay [2] it was more than 100 µM.
The corresponding values for `Nc1ccc(-c2cc(=O)c3c(O)ccc(N)c3o2)cc1` are 326 µM and more than 100 µM.
Taken in the same sequence, the figures for `Nc1ccc(-c2cc(=O)c3c(N)c(O)c(N)cc3o2)cc1` were 18 µM and more than 100 µM.
As to `COc1cc([N+](=O)[O-])c2oc(-c3ccc([N+](=O)[O-])cc3)cc(=O)c2c1`, the IC50 in assay [1] was more than 2000 µM.
`Nc1cccc(-c2cc(=O)c3cc(N)c(O)cc3o2)c1`: the 50% inhibitory concentration (IC50) in assay [1] was 502 µM; in assay [2], more than 100 µM.
Taken in the same sequence, the figures for `Nc1cccc(-c2cc(=O)c3cc(N)ccc3o2)c1` were 200 µM and more than 100 µM.
With `O=c1cc(-c2ccc([N+](=O)[O-])cc2)oc2c([N+](=O)[O-])cc(O)cc12`, the concentration for half-maximal inhibition (IC50) in assay [1] was more than 2000 µM.
In the case of `COc1ccc(N)c2oc(-c3ccc(N)cc3)cc(=O)c12`, the concentration for half-maximal inhibition (IC50) in assay [2] was more than 100 µM.
As for `Nc1ccc(-c2cc(=O)c3cc(N)c(O)c(N)c3o2)cc1`, the IC50 in assay [1] was 754 µM; in assay [2], more than 100 µM.
Turning to `COc1ccc([N+](=O)[O-])c2oc(-c3ccc([N+](=O)[O-])cc3)cc(=O)c12`, the IC50 in assay [1] was more than 2000 µM.
Turning to `Nc1ccc(-c2cc(=O)c3c(O)c(N)ccc3o2)cc1`, the IC50 in assay [1] was 223 µM; in assay [2] it was more than 100 µM.
As to `O=c1cc(-c2ccc([N+](=O)[O-])cc2)oc2ccc([N+](=O)[O-])c(O)c12`, in assay [1], the IC50 was more than 2000 µM.
With `COc1cc(N)c2oc(-c3ccc(N)cc3)cc(=O)c2c1`, the IC50 is 382 µM in assay [1] and more than 100 µM in assay [2].
For the molecule `Nc1ccc(-c2cc(=O)c3cccc(N)c3o2)cc1`, the values for the IC50 in assay [1] and in assay [2] were 123 µM and more than 100 µM, respectively.
On to `O=c1cc(-c2ccc([N+](=O)[O-])cc2)oc2c([N+](=O)[O-])c(O)ccc12`, for which, in assay [1], the half-maximal inhibitory concentration (IC50) amounted to 1880 µM.
Turning to `O=c1cc(-c2ccc([N+](=O)[O-])cc2)oc2c([N+](=O)[O-])ccc(O)c12`, the IC50 in assay [1] was more than 2000 µM.
Take `Nc1cccc(-c2cc(=O)c3c(N)c(O)c(N)cc3o2)c1`: the half-inhibitory concentration (IC50) in assay [1] came out at 46 µM; in assay [2], 7.8 µM.
Turning to `O=c1cc(-c2ccc([N+](=O)[O-])cc2)oc2c([N+](=O)[O-])cccc12`, the IC50 in assay [1] was more than 2000 µM.
`Nc1ccc(-c2cc(=O)c3cc(N)c(O)cc3o2)cc1`: the IC50 worked out at 141 µM in assay [1] and 14.1 µM in assay [2].
As to `O=c1cc(-c2ccc([N+](=O)[O-])cc2)oc2ccc([N+](=O)[O-])cc12`, the IC50 in assay [1] was more than 2000 µM.
